Measured values as given in ChEMBL document CHEMBL1141109, “Synthesis of an estrogen receptor beta-selective radioligand: 5-[18F]fluoro-(2R,3S)-2,3-bis(4-hydroxyphenyl)pentanenitrile and comparison of in vivo distribution with 16alpha-[18F]fluoro-17beta-estradiol” (J Med Chem, 2005).

Key:
[1] = Biodistribution of [18F]-FEDPN in alpha estrogen receptor knock out mouse blood after 30 min; (n=3); type: ADME, organism-based; settings: in vivo, 0.5 h
Procedure, shortened: (§1)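 ERKO female mice (αERKO or βERKO), rested 48 h after shipping, placed on estrogen-free chow, and staged by daily vaginal smears. Injected in a nonestrous stage with 11 µCi [18F]FEDPN in 130 µL of 10% ethanol/saline. Killed at 30 min, 1 h or 2 h. Organs counted and reported as %ID/g ± SD, three animals per point.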

[2] = Biodistribution of [18F]FEDPN in alpha estrogen receptor knock out mouse liver after 30 min; (n=3); type: ADME, organism-based; settings: in vivo, 0.5 h; procedure, shortened: as §1
[3] = Biodistribution of [18F]FEDPN in rat lung after 30 min when given in tail vein; (n=5); type: ADME, organism-based; settings: in vivo, iv, 0.5 h
Procedure, shortened: (§2)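 Immature female Sprague–Dawley rats (<25 days old) under isoflurane/O2 got 20 µCi tracer in 150 µL 20% ethanol/saline by tail vein. […] Rats were killed at 30 min, 1 h or 2 h. Organs were blotted, weighed and gamma-counted against an injectate standard. Data are %ID/g ± SD, five rats per point.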

[4] = Biodistribution of [18F]FEDPN in rat ovaries after 2 h when given in tail vein; (n=5); type: ADME, organism-based, Female gonad; settings: in vivo, iv; procedure, shortened: as §2
[5] = Biodistribution of [18F]FEDPN in rat blood after 30 min when given in tail vein; (n=5); type: ADME, organism-based; settings: in vivo, iv, 0.5 h; procedure, shortened: as §2
[6] = Biodistribution of [18F]FEDPN in rat liver after 30 min when given in tail vein; (n=5); type: ADME, organism-based; settings: in vivo, iv, 0.5 h; procedure, shortened: as §2
[7] = Biodistribution of [18F]FEDPN in beta estrogen receptor knock out mouse spleen after 2 h; (n=3); type: ADME, organism-based; settings: in vivo
Procedure, shortened: (§3)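 αERKO and βERKO mice, staged by daily vaginal smears and kept on estrogen-free chow, were studied in a nonestrous stage. Each mouse received 11 μCi of tracer in 130 μL of 10% ethanol/saline. Mice were killed at 30 min, 1 h or 2 h (n = 3 each). Organs were removed, blotted, weighed and gamma-counted against an injectate standard. Uptake is given as %ID/g ± SD.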

[8] = Biodistribution of [18F]FEDPN in beta estrogen receptor knock out mouse lung after 1 h; (n=3); type: ADME, organism-based; settings: in vivo; procedure, shortened: as §3
[9] = Biodistribution of [18F]FEDPN in beta estrogen receptor knock out mouse brain after 1 h; (n=3); type: ADME, organism-based; settings: in vivo; procedure, shortened: as §3
[10] = Biodistribution of [18F]-FEDPN in rat bone after 2 h when given in tail vein; (n=5); type: ADME, organism-based, Bone element; settings: in vivo, iv
Procedure, shortened: (§4)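 Immature female Sprague–Dawley rats (<25 days old) anesthetized with isoflurane/O2. Given 20 µCi tracer by tail vein in 150 µL of 20% ethanol/saline. […] Killed at 30 min, 1 h or 2 h. Blood and organs blotted, weighed and gamma-counted against a standard dilution of the injectate. Reported as %ID/g ± SD, n=5.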

[11] = Biodistribution of [18F]FEDPN in rat blood after 2 h when given in tail vein; (n=5); type: ADME, organism-based; settings: in vivo, iv; procedure, shortened: as §2
[12] = Biodistribution of [18F]FEDPN in rat liver after 1 h when given in tail vein; (n=5); type: ADME, organism-based; settings: in vivo, iv; procedure, shortened: as §2
[13] = Biodistribution of [18F]-FEDPN in rat liver after 2 hr when given in tail vein; (n=5); type: ADME, organism-based; settings: in vivo, iv; procedure, shortened: as §4
[14] = Biodistribution of [18F]FEDPN in rat lung after 1 h when given in tail vein; (n=5); type: ADME, organism-based; settings: in vivo, iv; procedure, shortened: as §2
[15] = Biodistribution of [18F]-FEDPN in rat thymus after 1 hr when given in tail vein; (n=5); type: ADME, organism-based; settings: in vivo, iv; procedure, shortened: as §4
[16] = Biodistribution of [18F]FEDPN in rat bone after 1 h block when given in tail vein; (n=5); type: ADME, organism-based, Bone element; settings: in vivo, iv; procedure, shortened: as §2
[17] = Biodistribution of [18F]FEDPN in rat ovaries after 30 min when given in tail vein; (n=5); type: ADME, organism-based, Female gonad; settings: in vivo, iv, 0.5 h; procedure, shortened: as §2
[18] = Biodistribution of [18F]FEDPN in beta estrogen receptor knock out mouse heart after 1 h; (n=3); type: ADME, organism-based; settings: in vivo; procedure, shortened: as §3
[19] = Biodistribution of [18F]FEDPN in alpha estrogen receptor knock out mouse brain after 1 h; (n=3); type: ADME, organism-based; settings: in vivo; procedure, shortened: as §1
[20] = Biodistribution of [18F]FEDPN in beta estrogen receptor knock out mouse ovaries after 1 h; (n=3); type: ADME, organism-based, Female gonad; settings: in vivo; procedure, shortened: as §3
[21] = Biodistribution of [18F]FEDPN in alpha estrogen receptor knock out mouse ovaries after 30 min; (n=3); type: ADME, organism-based, Female gonad; settings: in vivo, 0.5 h; procedure, shortened: as §3
[22] = Biodistribution of [18F]FEDPN in alpha estrogen receptor knock out mouse fat after 30 min; (n=3); type: ADME, organism-based, Adipose tissue; settings: in vivo, 0.5 h; procedure, shortened: as §1
[23] = Biodistribution of [18F]FEDPN in alpha estrogen receptor knock out mouse thymus after 2 h; (n=3); type: ADME, organism-based; settings: in vivo; procedure, shortened: as §3
[24] = Biodistribution of [18F]FES in alpha estrogen receptor knock out mouse muscle after 30 min; (n=3); type: ADME, organism-based, Muscle tissue; settings: in vivo, 0.5 h
[25] = Biodistribution of [18F]FES in beta estrogen receptor knock out mouse muscle after 30 min(n=2); mice in nonestrus stage; type: ADME, organism-based, Muscle tissue; settings: in vivo, 0.5 h
[26] = Biodistribution of [18F]FES in beta estrogen receptor knock out mouse spleen after 30 min(n=2); mice in nonestrus stage; type: ADME, organism-based; settings: in vivo, 0.5 h
[27] = Biodistribution of [18F]FES in beta estrogen receptor knock out mouse uterus after 2 h; (n=3); type: ADME, organism-based; settings: in vivo
[28] = Biodistribution of [18F]FES in alpha estrogen receptor knock out mouse bone after 1 h; (n=3); type: ADME, organism-based, Bone element; settings: in vivo
Procedure, shortened: (§5)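 Female αERKO mice were rested 48 h after shipping and fed estrogen-free chow. They were staged by daily vaginal smears and studied in diestrus. Each received 13 µCi [18F]FES in 100 µL 10% ethanol/saline and was sacrificed at 30 min, 1 h or 2 h (n = 3 per time). Tissue uptake is given as %ID/g ± SD.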

[29] = Biodistribution of [18F]FES in alpha estrogen receptor knock out mouse ovaries after 2 h; (n=3); type: ADME, organism-based, Female gonad; settings: in vivo; procedure, shortened: as §5
[30] = Biodistribution of [18F]-FES in beta estrogen receptor knock out mouse heart after 30 min; (n=3); type: ADME, organism-based; settings: in vivo, 0.5 h
Procedure, shortened: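 Female βERKO mice in estrus were used because repeated swabbing had induced pseudopregnancy. They were fed estrogen-free chow. Each received 13 µCi [18F]FES in 100 µL 10% ethanol/saline and was sacrificed at 30 min, 1 h or 2 h (n = 3 each). Tissue uptake is given as %ID/g ± SD.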

[31] = Biodistribution of [18F]FES in alpha estrogen receptor knock out mouse blood after 2 h; (n=3); type: ADME, organism-based; settings: in vivo; procedure, shortened: as §5
[32] = Biodistribution of [18F]FES in alpha estrogen receptor knock out mouse heart after 2 h; (n=3); type: ADME, organism-based; settings: in vivo; procedure, shortened: as §5
[33] = Biodistribution of [18F]FES in beta estrogen receptor knock out mouse fat after 1 h; (n=3); type: ADME, organism-based, Adipose tissue; settings: in vivo
[34] = Biodistribution of [18F]FES in beta estrogen receptor knock out mouse blood after 2 h; (n=3); type: ADME, organism-based; settings: in vivo
[35] = Biodistribution of [18F]FES in alpha estrogen receptor knock out mouse fat after 30 min; (n=3); type: ADME, organism-based, Adipose tissue; settings: in vivo, 0.5 h; procedure, shortened: as §5
[36] = Biodistribution of [18F]FES in alpha estrogen receptor knock out mouse spleen after 1 h; (n=3); type: ADME, organism-based; settings: in vivo
[37] = Biodistribution of [18F]FES in beta estrogen receptor knock out mouse ovaries after 1 h; (n=3); type: ADME, organism-based, Female gonad; settings: in vivo
[38] = Biodistribution of [18F]FES in beta estrogen receptor knock out mouse kidney after 30 min; (n=3); type: ADME, organism-based; settings: in vivo, 0.5 h
[39] = Biodistribution of [18F]FES in beta estrogen receptor knock out mouse muscle after 30 min; (n=3); type: ADME, organism-based, Muscle tissue; settings: in vivo, 0.5 h

N#C[C@H](c1ccc(O)cc1)[C@@H](CCF)c1ccc(O)cc1
Biodistribution [1]: 0.73 %ID/g | Biodistribution [2]: 3.7 %ID/g | Biodistribution [3]: 0.71 %ID/g | Biodistribution [4]: 0.21 %ID/g | Biodistribution [5]: 0.64 %ID/g | Biodistribution [6]: 1.42 %ID/g | Biodistribution [7]: 0.12 %ID/g | Biodistribution [8]: 1.71 %ID/g | Biodistribution [9]: 0.47 %ID/g | Biodistribution [10]: 1.88 %ID/g | Biodistribution [11]: 0.24 %ID/g | Biodistribution [12]: 1.51 %ID/g | Biodistribution [13]: 0.62 %ID/g | Biodistribution [14]: 0.44 %ID/g | Biodistribution [15]: 0.29 %ID/g | Biodistribution [16]: 1.82 %ID/g | Biodistribution [17]: 0.93 %ID/g | Biodistribution [18]: 0.43 %ID/g | Biodistribution [19]: 0.51 %ID/g | Biodistribution [20]: 0.41 %ID/g | Biodistribution [21]: 1.06 %ID/g | Biodistribution [22]: 0.57 %ID/g | Biodistribution [23]: 0.28 %ID/g

C[C@]12CC[C@@H]3c4ccc(O)cc4CC[C@H]3[C@@H]1C[C@@H](F)[C@@H]2O [FLUOROESTRADIOL]
Biodistribution [24]: 0.77 %ID/g | Biodistribution [25]: 1.89 %ID/g | Biodistribution [26]: 1.29 %ID/g | Biodistribution [27]: 9.23 %ID/g | Biodistribution [28]: 0.24 %ID/g | Biodistribution [29]: 0.18 %ID/g | Biodistribution [30]: 1.04 %ID/g | Biodistribution [31]: 0.12 %ID/g | Biodistribution [32]: 0.1 %ID/g | Biodistribution [33]: 1.07 %ID/g | Biodistribution [34]: 0.16 %ID/g | Biodistribution [35]: 1.51 %ID/g | Biodistribution [36]: 0.19 %ID/g | Biodistribution [37]: 5.61 %ID/g | Biodistribution [38]: 3.83 %ID/g | Biodistribution [39]: 1.7 %ID/g
